B1: tRNA (parent)
chain: GUUCCGUUGGCGUAAUGGUAACGCGUCUCCCUCCUAAGGAGAAGACUGCGGGUUCGAGUCCCGUACGGAACG

Fewer inactive variants are shown than the library holds.

This is an account of results in the RNAGym collection of RNA variant scans (doi:10.1126/science.aae0568).

In this data set the parent is B1. Description: yeast fitness relative to wild type (ratio to wild type); higher = fitter; tRNA-Arg(CCU), competitive growth, 37 C, YPD. The method, boiled down: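 Variants of the tRNA-Arg(CCU) gene, chemically synthesised with a 3% per-site mutation rate at 69 sites, were placed at the native genomic locus in Saccharomyces cerevisiae. The pooled strains were competed in YPD at 37°C for 24 hours in six parallel replicates. Gene amplicons from the start population and from each end population were read by 100-nucleotide paired-end sequencing. Darwinian fitness relative to wild type came from changes in genotype frequencies; genotypes needed ≥ 100 starting reads, and estimates < 0.5 were set to 0.5.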
Regarding GUUCCAUUGGUGUAAUGGUAACGCGUCUCCCUUCUAAGGAGAAGACUGCGGGUUCGAGUCCCGCACGGACCG [G6A C11U C33U U64C A70C], the yeast fitness was no more than 0.5. Under GUUCCAUUGGCGUAAUGGUAACGUGUCUCCCUCCUAAGGAGAAGACUGCGGGUUCGAGUCCCGUCCGGAACG [G6A C24U A65C] stands no more than 0.5. In the case of GUUCCAUUGGAGUAAUGGAAACGCGUCUCCCUCCUAAGGAGAAGACUGCGGGUUCGAGUCCCGUACGGUACG [G6A C11A U19A A69U] it was 0.577. In the case of GUUCCAUUGGUGUAAUGGUAACACGUCUCCCUCCUAAGGAGAAGAAUGCGGGUUAGAGUCCCGUACGGAACG [G6A C11U G23A C46A C55A] it was no more than 0.5; in that of GUUCCAUUGGCGUAAUGGUAACGGGUCUCCCUCCUAAGCAGAAGACUGCGGGUUCGAGUCUCGUAUGGAACG [G6A C24G G39C C61U C66U], no more than 0.5. As to GUUCCAUUGGCGUAAUGGUAACGUGUCUCCCGCCUAAGGUGAAGACUGCGGGUUCGAGUCCCGGACGGAACG [G6A C24U U32G A40U U64G], the yeast fitness was no more than 0.5. Under GUUCCAUUGGCGUAAUGGUAAUCCGUCUCCCUCCUAAGGAGAAGACUGGGGGGUCGGGUCCCGUACGGAACG [G6A C22U G23C C49G U53G A57G] stands no more than 0.5; under GUUCCAUUGGCGUAAUGGUAAGGCGUCUCCCUCCUAAGGAGAAGACUGCGGGUUCGAGUCCCGUACGGCACG [G6A C22G A69C], 0.591. In the case of GUUCCAUUGGCGUAAUGGUAACGCGUUUCCCUCCUAAGGAGAAGACUGCGGGUUCGAGUCCCGUACGGUACG [G6A C27U A69U] it was 0.695. Regarding GUUCCAUUGGCGUAAUGGUAACGUGUCUCCCUCCUAAGGAGAAGACUGCGGGUUCGAGUCCCGUACAGAACG [G6A C24U G67A], the yeast fitness came out at 0.72. Under GUUCCAUUGGCGUAAUGGUAACGCGUGUCCGUCCUAAGGAGAAGACUGCAGGUUCGAGUCCCGUACGGAUCG [G6A C27G C31G G50A A70U] stands no more than 0.5. In the case of GUUCCAUUGGCGUAAUGGUAACGCGUCUACGUCCUAAGGAGAAGACUGCGGGUUCGAGUCCCGUACAGAACG [G6A C29A C31G G67A] it was no more than 0.5. Turning to GUUCCAUUGGCGUAAUGGUAAUGCGUCUCGCUCCUGAGGAGAAGACUGCGGGUUCGAGUCCCGUACGGAACG [G6A C22U C30G A36G], the yeast fitness stood at 0.621.

Consider GUUCCAUUGGCGUAAUGGUAACGCGUGUCCCUCCUAAGGAGAAGACUGCGGGUUCGAGUCCCGUACGGAACG [G6A C27G], for which the yeast fitness turned out to be 0.758. Under GUUCCAUUGGCGUAAUGGUAACGUGUCACCCUCCUAAGGAGAAGACUGCGGGUUCGAGUUCCGUACGGAACG [G6A C24U U28A C60U] stands no more than 0.5; under GUUCCAUUGGCGUAAUGGUAACGUGUCUCCCUCCUAAGGAGAAGACUGCGGGUUCGAGUCGUGUAUGGUACG [G6A C24U C61G C62U C66U A69U], no more than 0.5. In the case of GUUCCAUUGGCGUAAUGGUAACGCGUCUACCUCCUAUGGAGAAGACUGCGGGUUCGAGUCCCGUACCGAACG [G6A C29A A37U G67C] it was no more than 0.5; in that of GUUCCAUUGGCGUAAUGGUAACGCGUCUGCCUCCUAAGGAGAAGACUGCGGGUUCGAGUCCCGUACGGCACG [G6A C29G A69C], no more than 0.5. In the case of GUUCCAUUGGCGUAAUGGUAAGGCGUCUCCCUCCUAAGGAGAAGACUGCGGGAUCGAGUCCCGUACGGAACG [G6A C22G U53A] it was no more than 0.5; in that of GUUCCAUUGGCGUAAUGGUAACGCGUCUACCUCCUAAGGAGAAGACUGCGGGUUCGAGUCCCGUACCGAACG [G6A C29A G67C], no more than 0.5; in that of GUUCCAUUGGUGUAAUGGUAACGCGUCUCCCUCGUAAGGAGAAGACUGCGGGUUCGAGUCCCGUACGGAACG [G6A C11U C34G], 0.567. In the case of GUUCCAUUGGCGUAAUGGUAACGCGUCUGCCUCCUAAGGAGAAGACUGCGGGUUCGAGUCCCGUUCGGAACG [G6A C29G A65U], the yeast fitness is no more than 0.5. In the case of GUUCCAUUGGCGUAAUGGUAACGCGUGUCCCUCCUAACGAGAAGACUGCGGGUUCGAGUCCCGUCCGGAACG [G6A C27G G38C A65C] it was 0.595.

Regarding GUUCCAUUGGCGUAAUGGUAACGCGUUUACCUCCUAAGGAGAAGACUGCGGGUUCGAGUCCCGUACGGAACG [G6A C27U C29A], the yeast fitness is no more than 0.5.

Consider GUUCCAUUGGCGUAAUGGUAACGCGUGUCCCUCCUAAGGAGAAGGCUGCGGGUUCGAGUCCCGUACGGAACG [G6A C27G A45G], for which the yeast fitness came out at 0.521. In the case of GUUCCAUUGGCGUAAUGGUAAGGCAUCUCCCUCCUAAGGAGAAGACAGCGGGUUCGAGUCCCGUACGGACCG [G6A C22G G25A U47A A70C] it was no more than 0.5; in that of GUUCCAUUGGCGUAAUGGUAACGUGUCUCCCUCCUAAGGAGAAGACUGCGGGUGCGAGUCCCGUUCGGAACG [G6A C24U U54G A65U], no more than 0.5; in that of GUUCCAUUGGGGUAAUGGUAGCGCGUGUUCCUCCGAAGGAGAAGACUGCGGGUUCCAGUCCCACACCGAACG [G6A C11G A21G C27G C29U U35G G56C G63A U64C G67C], no more than 0.5. In the case of GUUCCAUUGGAGUAAUGGUAACGCGUCUCCCACGUAAGGAGAAGACUGCGGGUUCGAAUCCCGUACGGAACG [G6A C11A U32A C34G G58A] it was no more than 0.5; in that of GUUCCAUUGGCGUAAUGGUAAAACGUCUCCCUUGUAAGGAGAAGACUGCGGGUUCGAGUCCCGUACGCAACG [G6A C22A G23A C33U C34G G68C], no more than 0.5. As to GUUCCAUUGGUGUAAUGGUAACGCGUAUCCCUCCUAAGGAGAAGACUGCGGGUUCGAGUCCCGUACGGAACG [G6A C11U C27A], the yeast fitness was determined as 0.719. As to GUUCCAUUGGCGUAAUGGUAAUGCGUCUCCCUCCUAGGGAGAAGACUGCGGGUUCGAGUCCCGUACGAGACG [G6A C22U A37G G68A A69G], the yeast fitness is no more than 0.5. Under GUUCCAUUGGCGUAAUGGUAACGUGUCUCCCUCCUAGGGAGAAGACUGCGGGUUCGAGUCGCGUAUGGUACG [G6A C24U A37G C61G C66U A69U] stands no more than 0.5; under GUUCCAUUGGUGUAAUGGUAAGGCGUCUCCCUCCUAAGGAGAAGACUGCGGGUUCGAGUCCCGUACGGAACG [G6A C11U C22G], 0.555; under GUUCCAUUGGCGUAAUGGUAACGUGUCUCCCGCCUAAGGUGAAGACUGCGGGUUCGAGUCCCGUACGGAACG [G6A C24U U32G A40U], no more than 0.5. Under GUUCCAUUGGCGUAAUGGUAACGCGUCUGCCUCCGAAGGAGAAGACUGCGGGUUCGAGUCUCGUACGGAACG [G6A C29G U35G C61U] stands no more than 0.5; under GUUCCAUUGGCGUAAUGGUAAUGCGUCUCCCUCCUAAGGGGAUGAGUGGGGGUUCGAGUCCUGUACGGAACG [G6A C22U A40G A43U C46G C49G C62U], no more than 0.5; under GUUCCAUUGGUGUAAUGGUAACGCGUCUCCCUCCUAAGGAGAAGACUGGGGGUUCGAGUCCUGUACGGAACG [G6A C11U C49G C62U], no more than 0.5.
